Assay results: ChEMBL document CHEMBL1212864, “Synthesis of novel 3,5-diaryl pyrazole derivatives using combinatorial chemistry as inhibitors of tyrosinase as well as potent anticancer, anti-inflammatory agents” (Bioorg Med Chem, 2010)

Experiments:
HCT-116 [1] = test: Anticancer activity against human HCT116 cells at 0.5 uM after 24 hrs; format: functional
PC-3 [2] = test: Anticancer activity against human PC3 cells at 0.5 uM after 24 hrs; format: functional
NCI-H460 [3] = test: Anticancer activity against human H460 cells at 0.5 uM after 24 hrs; format: functional
HL-60 [4] = test: Anticancer activity against human HL60 cells at 0.5 uM after 24 hrs; format: functional
MCF7 [5] = test: Anticancer activity against human MCF7 cells at 0.5 uM after 24 hrs; format: functional
PC-3 [6] = test: Anticancer activity against human PC3 cells at 10 uM after 24 hrs; format: functional
THP-1 [7] = test: Antiinflammatory activity against human THP1 cells assessed as inhibition of LPS-induced TNFalpha release at 10 uM after 24 hrs; format: functional; conditions: THP-1, 24 h
Summary of the method: (§1)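 Human THP-1 cells were grown in RPMI 1640 with 10% FBS, penicillin and streptomycin, then differentiated with PMA. Test agents in 0.5% DMSO were preincubated with cells for 30 min at 37 °C before E. coli 0127:B8 LPS was added. Cytokine release was measured by the manufacturer's (BD Biosciences) method and expressed as percent inhibition versus control; IC50 values came from nonlinear regression.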

HL-60 [8] = test: Anticancer activity against human HL60 cells at 10 uM after 24 hrs; format: functional
HCT-116 [9] = test: Anticancer activity against human HCT116 cells at 10 uM after 24 hrs; format: functional
NCI-H460 [10] = test: Anticancer activity against human H460 cells at 10 uM after 24 hrs; format: functional
THP-1 [11] = test: Antiinflammatory activity against human THP1 cells assessed as inhibition of LPS-induced IL6 release at 10 uM after 24 hrs; format: functional; conditions: THP-1, 24 h; summary of the method: as §1
MCF7 [12] = test: Anticancer activity against human MCF7 cells at 10 uM after 24 hrs; format: functional
Tyrosinase [13] = biological target: T1, Tyrosinase (Agaricus bisporus, UniProt O42713); test: Inhibition of mashroom tyrosinase
T1 sequence (O42713 whole entry): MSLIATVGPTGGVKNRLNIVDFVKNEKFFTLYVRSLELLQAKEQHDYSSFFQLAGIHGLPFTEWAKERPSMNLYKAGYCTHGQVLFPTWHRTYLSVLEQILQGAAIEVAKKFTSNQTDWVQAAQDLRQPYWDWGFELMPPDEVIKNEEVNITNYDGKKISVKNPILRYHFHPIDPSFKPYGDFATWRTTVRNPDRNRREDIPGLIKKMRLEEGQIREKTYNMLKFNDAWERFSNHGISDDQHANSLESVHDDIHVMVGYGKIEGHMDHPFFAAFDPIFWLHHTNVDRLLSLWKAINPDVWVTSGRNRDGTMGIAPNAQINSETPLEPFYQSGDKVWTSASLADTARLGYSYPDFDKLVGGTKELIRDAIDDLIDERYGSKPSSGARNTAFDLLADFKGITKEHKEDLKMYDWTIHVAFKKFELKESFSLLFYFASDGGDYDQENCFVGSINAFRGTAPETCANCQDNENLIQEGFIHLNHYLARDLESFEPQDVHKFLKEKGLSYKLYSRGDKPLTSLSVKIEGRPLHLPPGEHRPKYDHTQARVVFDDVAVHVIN
Summary of the method: (§2)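 Mushroom tyrosinase diphenolase activity (L-DOPA substrate) or monophenolase activity (L-tyrosine substrate) in 0.25 M phosphate buffer, pH 6.8, at 30 °C. Samples were first dissolved in DMSO. Dopachrome formation was followed spectrophotometrically at 475 nm.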

Tyrosinase [14] = biological target: T1, Tyrosinase; test: Inhibition of mashroom tyrosinase assessed as oxidation of L-DOPA; summary of the method: as §2
[15] = Cytotoxicity against […] at 1 uM; format: cell-based
Summary of the method: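 Cytotoxicity was measured with the CCK-8 kit in PMA-differentiated THP-1 cells at the same time as the LPS-induced cytokine release assay. Test agents were given in 0.5% DMSO with a 30 min preincubation at 37 °C before LPS.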

THP-1 [16] = test: Antiinflammatory activity against human THP1 cells assessed as inhibition of LPS-induced TNFalpha release at 1 uM after 24 hrs; format: functional; set-up: scale not given: the % may be the effect or the level left; summary of the method: as §1
THP-1 [17] = test: Antiinflammatory activity against human THP1 cells assessed as inhibition of LPS-induced IL6 release at 1 uM after 24 hrs; format: functional; set-up: scale not given: the % may be the effect or the level left; summary of the method: as §1

IC50 (Tyrosinase [13]) | Ki (Tyrosinase [13]) | IC50 (Tyrosinase [14]) | Ki (Tyrosinase [14]) | SMILES | Activity (HCT-116 [1]) | Activity (PC-3 [2]) | Activity (NCI-H460 [3]) | Activity (HL-60 [4]) | Activity (MCF7 [5]) | Activity (PC-3 [6]) | inhibition at 10 µM (THP-1 [7]) | Activity (HL-60 [8]) | Activity (HCT-116 [9]) | Activity (NCI-H460 [10]) | inhibition at 10 µM (THP-1 [11]) | Activity (MCF7 [12]) | Activity [15] | Activity (THP-1 [16]) | Activity (THP-1 [17])
 |  |  |  | CN1CC[C@H](c2c(O)cc(O)c3c(=O)cc(-c4ccccc4Cl)oc23)[C@H](O)C1 [ALVOCIDIB] | 87% | 77% | 78% | 72% | 74% |  |  |  |  |  |  |  |  |  | 
 |  |  |  | COc1cc(OC)c(C2CCN(C)C2CO)c(O)c1-c1cc(-c2ccccc2F)[nH]n1 (centres undefined) |  |  |  |  |  | 21% | 0% | 19% | 19% | 23% | 11% | 15% |  |  | 
 |  |  |  | COc1cc(OC)c(C2CCN(C)C2CO)c(O)c1-c1cc(-c2ccc(C)cc2)[nH]n1 (centres undefined) |  |  |  |  |  | 11% | 0% | 21% | 19% | 13% | 10% | 17% |  |  | 
 |  |  |  | COc1ccccc1-c1cc(-c2c(OC)cc(OC)c(C3CCN(C)C3CO)c2O)n[nH]1 (centres undefined) |  |  |  |  |  | 29% | 0% | 17% | 21% | 15% | 10% | 13% |  |  | 
15.5 µM | 11.2 µM | 19.6 µM | 12.6 µM | COc1cc(OC)c(C2CCN(C)C2CO)c(O)c1-c1cc(-c2ccc(F)cc2)[nH]n1 (centres undefined) |  |  |  |  |  | 15% | 11% | 26% | 21% | 16% | 28% | 19% |  |  | 
 |  |  |  | COc1cc(OC)c(C2CCN(C)C2CO)c(O)c1-c1cc(-c2ccc(Cl)cc2)[nH]n1 (centres undefined) |  |  |  |  |  | 65% | 16% | 63% | 55% | 58% | 35% | 61% |  |  | 
 |  |  |  | COc1ccc(-c2cc(-c3c(OC)cc(OC)c(C4CCN(C)C4CO)c3O)n[nH]2)cc1 (centres undefined) |  |  |  |  |  | 22% | 0% | 19% | 16% | 13% | 12% | 15% |  |  | 
 |  |  |  | COc1cc(OC)c(C2CCN(C)C2CO)c(O)c1-c1cc(-c2cccc(Cl)c2)[nH]n1 (centres undefined) |  |  |  |  |  | 67% | 11% | 61% | 63% | 55% | 35% | 59% |  |  | 
 |  |  |  | COc1cc(OC)c(C2CCN(C)C2CO)c(O)c1-c1cc(-c2ccc(Cl)cc2Cl)[nH]n1 (centres undefined) |  |  |  |  |  | 63% | 18% | 59% | 59% | 61% | 41% | 58% |  |  | 
 |  |  |  | COc1cc(OC)c(C2CCN(C)C2CO)c(O)c1-c1cc(-c2ccc(Br)cc2)[nH]n1 (centres undefined) |  |  |  |  |  | 59% | 17% | 57% | 49% | 61% | 31% | 63% |  |  | 
 |  |  |  | COc1cc(OC)c(C2CCN(C)C2CO)c(O)c1-c1cc(-c2ccccc2C)[nH]n1 (centres undefined) |  |  |  |  |  | 17% | 0% | 14% | 16% | 18% | 13% | 11% |  |  | 
1.75 µM | 0.84 µM | 2.84 µM | 0.96 µM | COc1ccc(-c2cc(-c3c(OC)cc(OC)c(C4CCN(C)C4CO)c3O)n[nH]2)c(OC)c1 (centres undefined) |  |  |  |  |  | 16% | 0% | 24% | 17% | 19% | 11% | 21% |  |  | 
22.8 µM | 10.6 µM | 29.4 µM | 11.8 µM | COc1cc(OC)c(C2CCN(C)C2CO)c(O)c1-c1cc(-c2ccccc2Cl)[nH]n1 (centres undefined) |  |  |  |  |  | 69% | 24% | 67% | 73% | 69% | 47% | 63% |  |  | 
17.8 µM | 9.85 µM | 21.5 µM | 14.6 µM | COc1cc(OC)c(C2CCN(C)C2CO)c(O)c1-c1cc(-c2ccc([N+](=O)[O-])cc2Cl)[nH]n1 (centres undefined) |  |  |  |  |  | 65% | 21% | 63% | 67% | 65% | 42% | 61% |  |  | 
 |  |  |  | COc1cc(OC)c(C2CCN(C)C2CO)c(O)c1-c1cc(-c2ccccc2Br)[nH]n1 (centres undefined) |  |  |  |  |  | 51% | 19% | 62% | 61% | 53% | 39% | 55% |  |  | 
 |  |  |  | C[C@@H]1C[C@H]2[C@@H]3CCC4=CC(=O)C=C[C@]4(C)[C@@]3(F)[C@@H](O)C[C@]2(C)[C@@]1(O)C(=O)CO [DEXAMETHASONE] |  |  |  |  |  |  |  |  |  |  |  |  | 0% | 71% | 85%
 |  |  |  | COc1cc(OC)c(C2CCN(C)C2CO)c(O)c1-c1cc(-c2cccc(Br)c2)[nH]n1 (centres undefined) |  |  |  |  |  | 58% | 13% | 52% | 59% | 61% | 43% | 65% |  |  | 
